Laboratory results from paper PMC10839140 (Iranian Journal of Medical Sciences, 2024).
Where two headings read alike, the source gives them in different places.

What was measured:
fibroblast cell line [1] = test: MTT cytotoxicity assay, fibroblast cells; assay type: cell-based; conditions: for IC50: Fibroblast, read-out: half-maximal inhibitory concentration; for percentage of cell viability was reduced by: fibroblast cells treated for 48 hours (abstract; concentration not stated there)
HEK-293 cell line [2] = test: MTT cytotoxicity assay, HEK-293 cells; assay type: cell-based; conditions: for IC50: read-out: half-maximal inhibitory concentration
[3] = tested on: SkBr3 breast cancer cell line; test: MTT cytotoxicity assay, SkBr3 cells; assay type: cell-based, human; conditions: read-out: half-maximal inhibitory concentration
fibroblast cell line [4] = test: Apoptosis analysis, annexin V-FITC/PI flow cytometry, fibroblast cells; assay type: cell-based; conditions: PINO 575 μM, LARI 500 μM
HEK-293 cell line [5] = test: Apoptosis analysis, annexin V-FITC/PI flow cytometry, HEK-293 cells; assay type: cell-based; conditions: PINO 575 μM, LARI 500 μM
[6] = tested on: SkBr3 breast cancer cell line; test: Apoptosis analysis, annexin V-FITC/PI flow cytometry, SkBr3 cells; assay type: cell-based, human; conditions: PINO 575 μM, LARI 500 μM
HEK-293 cell line [7] = test: Real-time PCR of apoptosis and cell cycle genes, HEK-293 cells; assay type: cell-based; conditions: 24 and 48 hours, PINO 575, LARI 500, PTOX 0.175 μM, vs untreated cells
How it was run: (§1)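 Cells grown at 37 °C, 5% CO₂: HEK-293 in DMEM/F12 with 10% FBS and penicillin/streptomycin, SkBr3 in supplemented DMEM. Vehicle control was methanol at 1% v/v final. Total RNA was DNase I-treated, and 3 µg was reverse-transcribed. Real-time PCR used GAPDH as the internal control and no-cDNA negative controls. Fold change was calculated by 2^-ΔΔCT, as the mean±SD of three experiments.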

[8] = tested on: SkBr3 breast cancer cell line; test: Real-time PCR of apoptosis and cell cycle genes, SkBr3 cells; assay type: cell-based, human; conditions: 24 and 48 hours, PINO 575, LARI 500, PTOX 0.175 μM, vs untreated cells
How it was run: as §1

Compound | IC50 (fibroblast cell line [1]; 24 h) [µM] | IC50 (fibroblast cell line [1]; 48 h) [µM] | percentage of cell viability was reduced by (fibroblast cell line [1]) [%] | IC50 (HEK-293 cell line [2]; Homo sapiens, HEK293, 24 h) [µM] | IC50 (HEK-293 cell line [2]; Homo sapiens, HEK293, 48 h) [µM] | IC50 ([3]; Homo sapiens, SK-BR-3, 24 h) [µM] | IC50 ([3]; Homo sapiens, SK-BR-3, 48 h) [µM] | increase of apoptosis compared to control cells (fibroblast cell line [4]; 24 hours) [fold] | increase of apoptosis compared to control cells (fibroblast cell line [4]; 48 hours) [fold] | increase of apoptosis compared to control cells (HEK-293 cell line [5]; HEK-293, 24 hours) [fold] | increase of apoptosis compared to control cells (HEK-293 cell line [5]; HEK-293, 48 hours) [fold] | increase of apoptosis compared to control cells ([6]; SKBR3, 24 hours) [fold] | increase of apoptosis compared to control cells ([6]; SKBR3, 48 hours) [fold] | expression of pro-apoptotic BAX and FAS genes and CDKN1A inhibitory gene (HEK-293 cell line [7]) | expression of pro-apoptotic BAX and FAS genes and CDKN1A inhibitory gene [8] | other results
COc1cc(C[C@H]2CO[C@H](c3ccc(O)c(OC)c3)[C@H]2CO)ccc1O [Lariciresinol, lariciresinol] | 475 | 400 | 47 | 550 | 475 | 600 | 500 | 7.4 | 20.2 | 6.7 | 7.4 | 10.7 | 12.7 | significantly overexpressed | significantly overexpressed | 
COc1cc([C@@H]2c3cc4c(cc3[C@H](O)[C@H]3COC(=O)[C@H]23)OCO4)cc(OC)c1OC [Podophyllotoxin, reference compound] | 0.175 | 0.075 | 36 | 0.15 | 0.075 | 0.3 | 0.175 |  |  |  |  |  |  | significantly overexpressed | significantly overexpressed | cell viability was reduced by up to (fibroblast cell line [1]; fibroblast, 48 hours, PTOX at 0.175 μM): ≤ 36%
Pinoresinol |  |  | 49 |  |  |  |  | 5.2 | 10.5 | 6.6 | 9 | 9 | 11 | significantly overexpressed | significantly overexpressed | cell viability (fibroblast cell line [1]; fibroblast, 48 hours, PINO at 575 μM, LARI at 500 μM): 49%; IC50 (fibroblast cell line [1]; 48-hour treatment, MTT): 550 µM; cell viability (HEK-293 cell line [2]; HEK-293, 48 hours, PINO at 575 μM, LARI at 500 μM): 49%; IC50 (HEK-293 cell line [2]; HEK-293, 24-hour treatment, MTT): 600 µM; IC50 (HEK-293 cell line [2]; HEK-293, 48-hour treatment, MTT): 550 µM; IC50 ([3]; SkBr3, 24-hour treatment, MTT): 675 µM; IC50 ([3]; SkBr3, 48-hour treatment, MTT): 575 µM
